What was measured:
[1] = Antiproliferative activity against human WM266.4 cells after 6 days by SRB assay; assay type: functional; conditions: WM 266-4, 144 h
In short: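 SRB cell proliferation assay on WM266.4 melanoma cells, which carry mutant BRAF. Growth inhibition is reported as GI50.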

[2] = target: T1, Serine/threonine-protein kinase B-raf (Homo sapiens, UniProt P15056, V600E); experiment: Inhibition of BRAF V600E mutant-mediated ERK phosphorylation in human WM266.4 cells; assay type: cell-based
[3] = target: T1, Serine/threonine-protein kinase B-raf; experiment: Inhibition of human BRAF V600E mutant expressed in Sf9 cells
[4] = Antiproliferative activity against human WM1361 cells after 5 days by SRB assay; conditions: WM1361, 120 h
[5] = Antiproliferative activity against human WM266.4 cells after 5 days by SRB assay; conditions: WM 266-4, 120 h

T1 sequence (P15056 2-766 V600E limits assumed): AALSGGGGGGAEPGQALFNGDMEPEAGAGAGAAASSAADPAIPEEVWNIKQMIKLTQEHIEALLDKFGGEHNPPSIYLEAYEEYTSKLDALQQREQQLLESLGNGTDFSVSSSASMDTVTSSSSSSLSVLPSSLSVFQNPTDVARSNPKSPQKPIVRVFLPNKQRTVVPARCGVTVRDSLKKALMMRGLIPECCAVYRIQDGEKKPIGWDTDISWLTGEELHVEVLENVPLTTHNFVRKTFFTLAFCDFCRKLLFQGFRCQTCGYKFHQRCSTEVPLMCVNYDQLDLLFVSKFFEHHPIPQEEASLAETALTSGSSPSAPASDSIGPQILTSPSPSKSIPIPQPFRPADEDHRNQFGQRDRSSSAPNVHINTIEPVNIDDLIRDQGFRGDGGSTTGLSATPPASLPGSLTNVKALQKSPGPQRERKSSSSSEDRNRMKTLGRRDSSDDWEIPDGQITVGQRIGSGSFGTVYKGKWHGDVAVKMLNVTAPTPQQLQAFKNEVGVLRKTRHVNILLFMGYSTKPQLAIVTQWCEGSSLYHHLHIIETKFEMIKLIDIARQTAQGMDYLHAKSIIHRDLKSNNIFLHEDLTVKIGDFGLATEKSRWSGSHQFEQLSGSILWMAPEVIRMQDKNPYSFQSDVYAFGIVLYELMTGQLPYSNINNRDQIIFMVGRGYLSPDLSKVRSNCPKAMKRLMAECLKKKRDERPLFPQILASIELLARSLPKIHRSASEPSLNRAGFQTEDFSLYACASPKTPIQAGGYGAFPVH

| Structure (SMILES) | GI50 [1] [µM] | IC50 [2] [µM] | IC50 [3] [nM] | GI50 [4] [µM] | GI50 [5] [µM] |
| --- | --- | --- | --- | --- | --- |
| O=C(Nc1cc(Oc2ccnc3[nH]c(=O)[nH]c23)c(F)cc1F)c1cccc(OC(F)(F)F)c1 | 4.6 | 6.9 | 10 | – | – |
| O=C(Nc1cccc(Oc2ccnc3[nH]c(=O)[nH]c23)c1)c1ccccc1 | 1.54 | > 100 | 25200 | – | – |
| O=C(Nc1cccc(F)c1)Nc1cccc(Oc2ccnc3[nH]c(=O)[nH]c23)c1 | 3.3 | 50.2 | 2750 | – | – |
| O=C(Nc1cccc(Oc2ccnc3[nH]c(=O)[nH]c23)c1)Nc1ccc(F)c(F)c1 | 3.7 | 39 | 1120 | – | – |
| O=C(Nc1cc(Oc2ccnc3[nH]c(=O)[nH]c23)c(Cl)cc1Cl)c1cccc(OC(F)(F)F)c1 | 1.2 | > 100 | 770 | – | – |
| O=C(Nc1cc(Cl)cc(Oc2ccnc3[nH]c(=O)[nH]c23)c1)c1cccc(OC(F)(F)F)c1 | 1.9 | 11.3 | 33 | – | – |
| O=C(Nc1cccc(Oc2ccnc3[nH]c(=O)[nH]c23)c1)c1ccc(Cl)cc1 | 9.1 | > 100 | 68000 | – | – |
| O=C(Nc1cccc(Oc2ccnc3[nH]c(=O)[nH]c23)c1)c1cc(F)cc(N2CCOCC2)c1 | 25.1 | 21.1 | 62 | – | – |
| O=C(Nc1cccc(Oc2ccnc3[nH]c(=O)[nH]c23)c1)Nc1ccc(Cl)c(C(F)(F)F)c1 | 4.2 | 10.7 | 15 | – | – |
| O=C(Nc1cccc(Oc2ccnc3[nH]c(=O)[nH]c23)c1)c1cc(OC(F)(F)F)ccc1F | 1.2 | 15 | 43 | – | – |
| O=c1[nH]c2nccc(Oc3cccc(NS(=O)(=O)c4ccc(Cl)c(C(F)(F)F)c4)c3)c2[nH]1 | 40 | 66 | 6800 | – | – |
| O=C(Nc1cccc(Oc2ccnc3[nH]c(=O)[nH]c23)c1)c1cc(Cl)cc(OC(F)(F)F)c1 | 6.5 | 14.6 | 71 | – | – |
| O=C(Nc1cccc(Oc2ccnc3[nH]c(=O)[nH]c23)c1)c1cccc(OC(F)(F)C(F)F)c1 | 0.841 | 5.7 | 23 | – | – |
| CC(C)(C)c1cc(C(=O)Nc2cccc(Oc3ccnc4[nH]c(=O)[nH]c34)c2)n(-c2ccccc2)n1 | 3.1 | 13.7 | 274 | – | – |
| CC(C)c1cc(C(=O)Nc2cccc(Oc3ccnc4[nH]c(=O)[nH]c34)c2)n(-c2ccccc2)n1 | 5.7 | 13.7 | 87 | – | – |
| O=C(Nc1cccc(Oc2ccnc3[nH]c(=O)[nH]c23)c1)c1cccc(OC(F)(F)F)c1F | 0.57 | 6.7 | 15 | – | – |
| O=C(Nc1cccc(Oc2ccnc3[nH]c(=O)[nH]c23)c1)c1ccc2sccc2c1 | 1.5 | 66 | 22000 | – | – |
| O=C(Nc1cccc(Oc2ccnc3[nH]c(=O)[nH]c23)c1)c1ccnc(Cl)c1 | 25 | > 100 | 93000 | – | – |
| Cc1ccc(-n2nc(C(F)(F)F)cc2NC(=O)c2cccc(Oc3ccnc4[nH]c(=O)[nH]c34)c2)cc1 | 32 | 14.8 | 500 | – | – |
| O=C(Nc1cccc(Oc2ccnc3[nH]c(=O)[nH]c23)c1)c1cccc(OC(F)(F)F)c1 | 1 | 7.56 | 14 | – | – |
| O=C(Nc1cccc(Oc2ccnc3[nH]c(=O)[nH]c23)c1)c1ccccc1OC(F)(F)F | 1.3 | 35.8 | 79000 | – | – |
| O=C(Nc1cccc(Oc2ccnc3[nH]c(=O)[nH]c23)c1)c1ccc(F)c(OC(F)(F)F)c1 | 7.4 | 27.7 | 49 | – | – |
| O=c1[nH]c2nccc(Oc3cccc(NS(=O)(=O)c4cccc(C(F)(F)F)c4)c3)c2[nH]1 | 0.83 | 57 | 15400 | – | – |
| O=C(CCc1ccccc1)Nc1cccc(Oc2ccnc3[nH]c(=O)[nH]c23)c1 | 30.9 | > 100 | 94000 | – | – |
| O=C(Nc1cccc(Oc2ccnc3[nH]c(=O)[nH]c23)c1)c1cccc(N2CCCC2)c1 | > 10 | > 100 | 115 | – | – |

| Structure (SMILES) | GI50 [1] [µM] | IC50 [2] [µM] | IC50 [3] [nM] | GI50 [4] [µM] | GI50 [5] [µM] |
| --- | --- | --- | --- | --- | --- |
| O=C(Nc1cccc(Oc2ccnc3[nH]c(=O)[nH]c23)c1)c1cccc(N2CCCCC2)c1 | 9.6 | 15.4 | 47 | – | – |
| O=C(Nc1ccc(Cl)c(C(F)(F)F)c1)c1cccc(Oc2ccnc3[nH]c(=O)[nH]c23)c1 | 7.3 | 8.2 | 90 | – | – |
| O=C(Nc1cc(C(F)(F)F)ccc1F)c1cccc(Oc2ccnc3[nH]c(=O)[nH]c23)c1 | 31 | 35 | 4700 | – | – |
| O=C(Nc1cccc(OC(F)(F)C(F)F)c1)c1cccc(Oc2ccnc3[nH]c(=O)[nH]c23)c1 | 0.677 | 8 | 240 | – | – |
| O=C(Nc1cccc(SC(F)(F)F)c1)c1cccc(Oc2ccnc3[nH]c(=O)[nH]c23)c1 | 9.2 | 13 | 187 | – | – |
| O=C(Nc1cccc(Oc2ccnc3[nH]c(=O)[nH]c23)c1)c1cc(Cl)cc(C(F)(F)F)c1 | 3.3 | 23.9 | 690 | – | – |
| CC(C)(C)c1cccc(C(=O)Nc2cccc(Oc3ccnc4[nH]c(=O)[nH]c34)c2)c1 | 1.83 | 3.5 | 17 | – | – |
| CC(C)(C)c1cccc(NC(=O)Nc2cccc(Oc3ccnc4[nH]c(=O)[nH]c34)c2)c1 | 12.9 | 10.3 | 195 | – | – |
| Cc1ccc(-n2nc(C(F)(F)F)cc2NC(=O)Nc2cccc(Oc3ccnc4[nH]c(=O)[nH]c34)c2)cc1 | 4.28 | 4.8 | 400 | – | – |
| O=c1[nH]c2nccc(Oc3cccc(NS(=O)(=O)c4cccc5ccccc45)c3)c2[nH]1 | 0.85 | 21.3 | 25000 | – | – |
| O=C(Nc1cc(F)cc(Oc2ccnc3[nH]c(=O)[nH]c23)c1)c1cccc(OC(F)(F)F)c1 | 2.4 | 16 | 33 | – | – |
| O=c1[nH]c2nccc(Oc3cccc(NS(=O)(=O)c4ccccc4)c3)c2[nH]1 | 0.175 | 29.6 | 1660 | – | – |
| O=C(Nc1cccc(Oc2ccnc3[nH]c(=O)[nH]c23)c1)c1cccc(Br)c1 | 0.907 | 100 | 1560 | – | – |
| O=c1[nH]c2nccc(Oc3cccc(NS(=O)(=O)c4cccc(OC(F)(F)F)c4)c3)c2[nH]1 | 0.83 | 94 | 11300 | – | – |
| O=C(Nc1cccc(Oc2ccnc3[nH]c(=O)[nH]c23)c1)c1cccc(-n2cccc2)c1 | 1.1 | 20.4 | 57 | – | – |
| O=C(Nc1cccc(OC(F)(F)F)c1)c1cccc(Oc2ccnc3[nH]c(=O)[nH]c23)c1 | 2.4 | 14.6 | 48 | – | – |
| O=C(Nc1cccc(Oc2ccnc3[nH]c(=O)[nH]c23)c1)Nc1cc(C(F)(F)F)ccc1F | 1.6 | 12.2 | 26 | – | – |
| O=C(Nc1cccc(Oc2ccnc3[nH]c(=O)[nH]c23)c1)Nc1cc(C(F)(F)F)ccc1N1CCOCC1 | 16.7 | 42 | 740 | – | – |
| O=C(Nc1cccc(Oc2ccnc3[nH]c(=O)[nH]c23)c1)c1cccc(SC(F)(F)F)c1 | 5.1 | 6.48 | 5 | – | – |
| O=C(Nc1cc(Oc2ccnc3[nH]c(=O)[nH]c23)ccc1Cl)c1cccc(OC(F)(F)F)c1 | 35 | > 100 | 240 | – | – |
| Cc1ccc(-n2nc(C(C)(C)C)cc2NC(=O)Nc2cccc(Oc3ccnc4[nH]c(=O)[nH]c34)c2)cc1 | 0.705 | 0.83 | 128 | – | – |
| O=C(Nc1cccc(Oc2ccnc3[nH]c(=O)[nH]c23)c1)c1cccc2ccccc12 | 23 | 29 | 920 | – | – |
| O=C(Nc1cccc(Oc2ccnc3[nH]c(=O)[nH]c23)c1)c1ccc(Cl)c(C(F)(F)F)c1 | 13.4 | 28 | 124 | – | – |
| CNC(=O)c1cc(Oc2ccc(NC(=O)Nc3ccc(Cl)c(C(F)(F)F)c3)cc2)ccn1 [SORAFENIB] | – | – | – | 4.34 | 4.93 |
